In ChEMBL document CHEMBL6177937, “Design, synthesis, and biological evaluation of novel thiazole derivatives as PI3K/mTOR dual inhibitors” (RSC Med Chem, 2024):
pIC50: −log10 of the molar value.

Columns and labels:
[1] = test system: Panel NCI-60 (60 carcinoma cell lines); experiment: Antiproliferative activity against human NCI-60 cells assessed as growth inhibition at 10 uM measured after 48 hrs by SRB assay relative to control; type: functional; conditions: read-out: GI
Procedure, shortened: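 NCI screen: cells seeded at […] per well and preincubated 24 h (37°C, 5% CO2). Compound stocks in DMSO, tested at a single 10 μM. Exposure 48 h. Adherent cells fixed with cold TCA (10% final), suspension cells with 16% TCA. SRB stain read at 515 nm. Percent growth inhibition reported against time-zero and untreated controls.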

MOLT-4 = experiment: Growth inhibition of human MOLT-4 cells measured after 48 hrs by SRB assay; type: functional
Procedure, shortened: (§1)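 NCI 60-line format with five concentrations (10-fold or ½-log serial dilutions) from DMSO stocks in medium with 50 μg/mL gentamicin. Cells preincubated 24 h, then exposed 48 h at 37°C, 5% CO2. Time-zero plates TCA-fixed. SRB absorbance read at 515 nm. GI50 taken from [(Ti−Tz)/(C−Tz)]×100 = 50. Out-of-range values are expressed as > or < the highest or lowest concentration tested.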

RPMI-8226 = experiment: Growth inhibition of human RPMI-8226 cells measured after 48 hrs by SRB assay; type: functional
Procedure, shortened: (§2)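 NCI 60-line SRB screen: cells seeded […], grown 24 h at 37°C, 5% CO2, then exposed 48 h to five concentrations (10-fold or ½-log dilutions from DMSO stock). Adherent cells fixed with cold TCA (final 10%), suspension cells with 80% TCA (final 16%); SRB stained, read at 515 nm. GI50 from time-zero, control and treated absorbances.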

A549 = experiment: Growth inhibition of human A549 cells measured after 48 hrs by SRB assay; type: functional; procedure, shortened: as §1
NCI-H322M = experiment: Growth inhibition of human NCI-H322M cells measured after 48 hrs by SRB assay; type: functional; procedure, shortened: as §1
HT-29 = experiment: Growth inhibition of human HT-29 cells measured after 48 hrs by SRB assay; type: functional; procedure, shortened: as §1
KM12 = experiment: Growth inhibition of human KM12 cells measured after 48 hrs by SRB assay; type: functional; procedure, shortened: as §1
SF-539 = experiment: Growth inhibition of human SF-539 cells measured after 48 hrs by SRB assay; type: functional; procedure, shortened: as §2
LOX IMVI = experiment: Growth inhibition of human LOX IMVI cells measured after 48 hrs by SRB assay; type: functional; conditions: for CC50: read-out: LC50 (the source's name); procedure, shortened: as §1
MDA-MB-435 = experiment: Growth inhibition of human MDA-MB-435 cells measured after 48 hrs by SRB assay; type: functional; procedure, shortened: as §1
SK-MEL-28 = experiment: Growth inhibition of human SK-MEL-28 cells measured after 48 hrs by SRB assay; type: functional; procedure, shortened: as §2
UACC-257 = experiment: Growth inhibition of human UACC-257 cells measured after 48 hrs by SRB assay; type: functional; conditions: for CC50: read-out: LC50 (the source's name); procedure, shortened: as §2
UACC-62 = experiment: Growth inhibition of human UACC-62 cells measured after 48 hrs by SRB assay; type: functional; procedure, shortened: as §2
IGROV-1 = experiment: Growth inhibition of human IGROV-1 cells measured after 48 hrs by SRB assay; type: functional; procedure, shortened: as §1
OVCAR-5 = experiment: Growth inhibition of human OVCAR-5 cells measured after 48 hrs by SRB assay; type: functional; conditions: for CC50: read-out: LC50 (the source's name); procedure, shortened: as §1
OVCAR-8 = experiment: Growth inhibition of human OVCAR-8 cells measured after 48 hrs by SRB assay; type: functional; procedure, shortened: as §1
NCI/ADR-RES = experiment: Growth inhibition of human NCI/ADR-RES cells measured after 48 hrs by SRB assay; type: functional; procedure, shortened: as §1
SK-OV-3 = experiment: Growth inhibition of human SK-OV-3 cells measured after 48 hrs by SRB assay; type: functional; procedure, shortened: as §2
786-0 = experiment: Growth inhibition of human 786-0 cells measured after 48 hrs by SRB assay; type: functional; conditions: for CC50: read-out: LC50 (the source's name); procedure, shortened: as §1
A498 = experiment: Growth inhibition of human A498 cells measured after 48 hrs by SRB assay; type: functional; procedure, shortened: as §1
ACHN = experiment: Growth inhibition of human ACHN cells measured after 48 hrs by SRB assay; type: functional; procedure, shortened: as §1
TK-10 = experiment: Growth inhibition of human TK-10 cells measured after 48 hrs by SRB assay; type: functional; procedure, shortened: as §2
MDA-MB-231 = experiment: Growth inhibition of human MDA-MB-231 cells measured after 48 hrs by SRB assay; type: functional; procedure, shortened: as §1
Hs-578T = experiment: Growth inhibition of human Hs-578T cells measured after 48 hrs by SRB assay; type: functional; conditions: for CC50: read-out: LC50 (the source's name); procedure, shortened: as §1
BT-549 = experiment: Growth inhibition of human BT-549 cells measured after 48 hrs by SRB assay; type: functional; procedure, shortened: as §1
MDA-MB-468 = experiment: Growth inhibition of human MDA-MB-468 cells measured after 48 hrs by SRB assay; type: functional; procedure, shortened: as §1
[2] = Cytotoxicity against human PCS-800-017 cells assessed as reduction in cell viability measured after 24 hrs by MTT assay; type: toxicity, cell-based
Procedure, shortened: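 MTT viability with 24 h incubation in 96-well plates. Five semi-log concentrations from 0.01 to 100 μM. Formazan absorbance read at 570 nm, with 690 nm background subtracted. Run in triplicate. IC50 obtained by sigmoidal dose-response fitting. Cells are leukemia HL-60(TB) and normal lymphocytes (PCS-800-017).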

[3] = Selectivity index, ratio of IC50 for human PCS-800-017 cells to IC50 for human HL-60 cells; type: toxicity; conditions: PCS-800-017 cells and HL-60 cells, read-out: Ratio IC50
[4] = molecular target: Serine/threonine-protein kinase mTOR (Homo sapiens, UniProt P42345); experiment: Inhibition of recombinant human N-terminal FLAG-tagged mTOR (1362 to end residues) expressed in baculovirus infected Sf21 insect cells using ULight-4E-BP1 as substrate measured after 30 mins by LANCE ultra assay
HL-60 [5] = experiment: Induction of apoptosis in human HL-60 cells assessed as necrotic cells measured after 24 hrs by Annexin-V/propidium iodide staining based flow cytometry (reference value: 0.61%); type: functional
HL-60 [6] = experiment: Induction of apoptosis in human HL-60 cells assessed as increase in caspase-3 level measured after 24 hrs by ELISA relative to control

CCOc1cc(/C=N/Nc2nc(-c3cccc([N+](=O)[O-])c3)cs2)ccc1O
inhibition of growth at 10 µM [1]: 112%
GI50 (MOLT-4): 1.74 µM
TGI (MOLT-4): 5.94 µM
GI50 (RPMI-8226): 3.03 µM
TGI (RPMI-8226): > 100 µM
GI50 (A549): 3.45 µM
TGI (A549): 14.1 µM
GI50 (NCI-H322M): 4.32 µM
TGI (NCI-H322M): 16.9 µM
GI50 (HT-29): 33.7 µM
TGI (HT-29): > 100 µM
GI50 (KM12): 1.94 µM
TGI (KM12): 3.63 µM
GI50 (SF-539): 1.78 µM
TGI (SF-539): 4.15 µM
GI50 (LOX IMVI): 1.73 µM
TGI (LOX IMVI): 3.59 µM
CC50 (LOX IMVI): 7.46 µM
GI50 (MDA-MB-435): 2.7 µM
TGI (MDA-MB-435): 9.14 µM
GI50 (SK-MEL-28): 2.27 µM
TGI (SK-MEL-28): 5.97 µM
GI50 (UACC-257): 1.71 µM
TGI (UACC-257): 3.23 µM
CC50 (UACC-257): 6.08 µM
GI50 (UACC-62): 2.39 µM
TGI (UACC-62): 6.56 µM
GI50 (IGROV-1): 2.46 µM
TGI (IGROV-1): 7.23 µM
GI50 (OVCAR-5): 3.79 µM
TGI (OVCAR-5): 16.2 µM
CC50 (OVCAR-5): 51.3 µM
GI50 (OVCAR-8): 2.84 µM
TGI (OVCAR-8): 9.63 µM
GI50 (NCI/ADR-RES): 2.72 µM
TGI (NCI/ADR-RES): 8.59 µM
GI50 (SK-OV-3): 3.36 µM
TGI (SK-OV-3): 27.8 µM
GI50 (786-0): 2.75 µM
TGI (786-0): 8.68 µM
CC50 (786-0): 81.8 µM
GI50 (A498): 20.2 µM
TGI (A498): 44.8 µM
GI50 (ACHN): 3.22 µM
TGI (ACHN): 11.6 µM
GI50 (TK-10): 4.42 µM
TGI (TK-10): 16.1 µM
GI50 (MDA-MB-231): 1.78 µM
TGI (MDA-MB-231): 3.88 µM
GI50 (Hs-578T): 3.38 µM
TGI (Hs-578T): 39.2 µM
CC50 (Hs-578T): > 100 µM
GI50 (BT-549): 2.84 µM
TGI (BT-549): 8.12 µM
GI50 (MDA-MB-468): 2.17 µM
TGI (MDA-MB-468): 4.61 µM
IC50 at 24 h [2]: 28.6 µM
selectivity ratio [3]: 12.3
pIC50 [4]: 6.66
Activity (HL-60 [5]): 4.93%
fold change (FC) (HL-60 [6]): 4.61

O=[N+]([O-])c1cc(/C=N/Nc2nc(-c3ccc(Cl)cc3)cs2)ccc1Cl
inhibition of growth at 10 µM [1]: 66%
GI50 (MOLT-4): 3.43 µM
TGI (MOLT-4): 24.1 µM
GI50 (RPMI-8226): 2.31 µM
TGI (RPMI-8226): 6.29 µM
GI50 (A549): 78.4 µM
TGI (A549): > 100 µM
GI50 (NCI-H322M): 3.23 µM
TGI (NCI-H322M): 13.7 µM
GI50 (HT-29): 3.6 µM
TGI (HT-29): 15.4 µM
GI50 (KM12): 1.88 µM
TGI (KM12): 3.58 µM
GI50 (SF-539): 16.3 µM
TGI (SF-539): 31.1 µM
GI50 (LOX IMVI): 3.91 µM
TGI (LOX IMVI): > 100 µM
CC50 (LOX IMVI): > 100 µM
GI50 (MDA-MB-435): 23.2 µM
TGI (MDA-MB-435): 98.3 µM
GI50 (SK-MEL-28): 17.2 µM
TGI (SK-MEL-28): 46.4 µM
GI50 (UACC-257): 7.52 µM
TGI (UACC-257): 22 µM
CC50 (UACC-257): 51.6 µM
GI50 (UACC-62): 11.1 µM
TGI (UACC-62): 26 µM
GI50 (IGROV-1): 13.6 µM
TGI (IGROV-1): 37.4 µM
GI50 (OVCAR-5): 23 µM
TGI (OVCAR-5): 78.2 µM
CC50 (OVCAR-5): > 100 µM
GI50 (OVCAR-8): 14.9 µM
TGI (OVCAR-8): 54.1 µM
GI50 (NCI/ADR-RES): 16.8 µM
TGI (NCI/ADR-RES): 41.5 µM
GI50 (SK-OV-3): 21.8 µM
TGI (SK-OV-3): 65 µM
GI50 (786-0): 19.8 µM
TGI (786-0): 61.3 µM
CC50 (786-0): > 100 µM
GI50 (A498): 14.8 µM
TGI (A498): 39.6 µM
GI50 (ACHN): 15.1 µM
TGI (ACHN): 28.4 µM
GI50 (TK-10): 28.1 µM
TGI (TK-10): 84 µM
GI50 (MDA-MB-231): 17.4 µM
TGI (MDA-MB-231): 42.6 µM
GI50 (Hs-578T): 2.36 µM
TGI (Hs-578T): 6.14 µM
CC50 (Hs-578T): > 100 µM
GI50 (BT-549): 14.5 µM
TGI (BT-549): 40.4 µM
GI50 (MDA-MB-468): 1.54 µM
TGI (MDA-MB-468): 3.01 µM
IC50 at 24 h [2]: 22.7 µM
selectivity ratio [3]: 9.9
pIC50 [4]: 6.05
Activity (HL-60 [5]): 3.64%
fold change (FC) (HL-60 [6]): 3.48
